According to ChEMBL document CHEMBL1140053, “Discovery of antimycobacterial spiro-piperidin-4-ones: an atom economic, stereoselective synthesis, and biological intervention” (J Med Chem, 2008):
≈ marks a conversion by molar mass, not a printed value.

Tests used:
[1] = system: Mycobacterium tuberculosis; assay: Antimycobacterial activity against Mycobacterium tuberculosis H37Rv by agar dilution method; assay type: functional
[2] = system: Vero; assay: Cytotoxicity against african green monkey Vero cells after 72 hrs by MTT assay; assay type: cell-based; conditions: Chlorocebus sabaeus
[3] = system: Mycolicibacterium smegmatis; assay: Antimycobacterial activity against Mycobacterium smegmatis MC2 by agar dilution method; assay type: functional
[4] = Selectivity index, ratio of IC50 for african green monkey Vero cells to MIC for mycobacterium; assay type: functional
Summary of the method: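 Selectivity index taken as IC50/MIC. IC50 comes from Vero cells exposed to serial dilutions up to 62.5 µg/mL for 72 h, with viability read by MTT conversion to formazan. MIC comes from agar dilution in Middlebrook 7H11 with OADC at pH 7.40, run in duplicate, and is the lowest concentration giving complete growth inhibition.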

[5] = system: Mycobacterium tuberculosis; assay: Antimycobacterial activity against Mycobacterium tuberculosis H37Rv ATCC 35801 infected in CD1 mouse assessed as bacterial load in lungs at 25 mg/kg, ip after 10 days; assay type: functional; conditions: route intraperitoneal
Summary of the method: (§1)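 Six-week-old female CD-1 mice, six per group, infected via caudal vein with approximately 10⁷ viable organisms. Intraperitoneal dosing at 25 mg/kg began 10 days post-inoculation and continued for 10 days. At 35 days post-infection, spleens and right lungs were homogenized and plated in serial 10-fold dilutions on 7H10 agar, incubated at 37 °C, 4 weeks. CFU compared with vehicle-treated controls.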

[6] = system: Mycobacterium tuberculosis; assay: Antimycobacterial activity against Mycobacterium tuberculosis H37Rv ATCC 35801 infected in CD1 mouse assessed as bacterial load in spleen at 25 mg/kg, ip after 10 days; assay type: functional; conditions: route intraperitoneal; summary of the method: as §1

Row | Compound | MIC [1] [µg/mL] | IC50 [2] [µM] | MIC [3] [µg/mL] | Selectivity Index [4] | log10cfu [5] | log10cfu [6]
1 | CN1C/C(=C\c2cccs2)C(=O)[C@]2(C1)[C@@H](c1cccs1)[C@@H]1CCCN1[C@@]21C(=O)Nc2ccccc21 (racemic) | 0.38 (≈ 0.757 µM) | 125 | 3.11 (≈ 6.2 µM) | – | – | –
2 | CN1C/C(=C\c2ccc(Cl)cc2)C(=O)[C@]2(C1)[C@@H](c1ccc(Cl)cc1)[C@H](c1ccccc1)N[C@@]21C(=O)Nc2ccccc21 (racemic) | 5.27 (≈ 8.86 µM) | – | 42.1 (≈ 70.8 µM) | – | – | –
3 | CN1C/C(=C\c2ccc(F)cc2)C(=O)[C@]2(C1)[C@@H](c1ccc(F)cc1)[C@H](c1ccccc1)N[C@@]21C(=O)Nc2ccccc21 (racemic) | 0.07 (≈ 0.125 µM) | 111 | 0.69 (≈ 1.23 µM) | 1634 | 6.01 | 5.2
4 | CN1C/C(=C\c2cccc(F)c2)C(=O)[C@]2(C1)[C@@H](c1cccc(F)c1)[C@H](c1ccccc1)N[C@@]21C(=O)Nc2ccccc21 (racemic) | 2.78 (≈ 4.95 µM) | 111 | 5.58 (≈ 9.94 µM) | – | – | –
5 | CN1C/C(=C\c2ccc(Cl)cc2Cl)C(=O)[C@]2(C1)[C@@H](c1ccc(Cl)cc1Cl)CN(C)[C@@]21C(=O)Nc2ccccc21 (racemic) | 1.29 (≈ 2.15 µM) | 104 | 5.21 (≈ 8.66 µM) | – | – | –
6 | CN1C/C(=C\c2ccccc2)C(=O)[C@]2(C1)[C@@H](c1ccccc1)[C@H](c1ccccc1)N[C@@]21C(=O)Nc2ccccc21 (racemic) | 0.74 (≈ 1.41 µM) | 119 | 2.97 (≈ 5.65 µM) | – | – | –
7 | CN1C/C(=C\c2ccccc2)C(=O)[C@]2(C1)[C@@H](c1ccccc1)[C@@H]1CCCN1[C@@]21C(=O)Nc2ccccc21 (racemic) | 25.6 (≈ 52.2 µM) | – | 102 (≈ 209 µM) | – | – | –
8 | Cc1ccc(/C=C2\CN(C)C[C@@]3(C2=O)[C@@H](c2ccc(C)cc2)[C@H](c2ccccc2)N[C@@]32C(=O)Nc3ccccc32)cc1 (racemic) | 0.71 (≈ 1.28 µM) | 113 | 2.82 (≈ 5.09 µM) | – | – | –
9 | CN1C/C(=C\c2ccccc2Cl)C(=O)[C@]2(C1)[C@@H](c1ccccc1Cl)[C@@H]1CCCN1[C@@]21C(=O)Nc2ccccc21 (racemic) | 0.35 (≈ 0.627 µM) | 114 | 5.69 (≈ 10.2 µM) | – | – | –
10 | O=C(O)c1cn(C2CC2)c2cc(N3CCNCC3)c(F)cc2c1=O [CIPROFLOXACIN] | – | – | 2.35 (≈ 7.09 µM) | – | – | –
11 | CN1C/C(=C\c2ccco2)C(=O)[C@]2(C1)[C@@H](c1ccco1)CN(C)[C@@]21C(=O)Nc2ccccc21 (racemic) | 1.76 (≈ 3.97 µM) | 141 | 0.88 (≈ 1.98 µM) | – | – | –
12 | CN1C/C(=C\c2ccc(Cl)cc2)C(=O)[C@]2(C1)[C@@H](c1ccc(Cl)cc1)[C@@H]1CCCN1[C@@]21C(=O)Nc2ccccc21 (racemic) | 22.7 (≈ 40.7 µM) | – | 90.9 (≈ 163 µM) | – | – | –
13 | COc1ccc(/C=C2\CN(C)C[C@@]3(C2=O)[C@@H](c2ccc(OC)cc2)[C@@H]2CCCN2[C@@]32C(=O)Nc3ccccc32)cc1 (racemic) | 5.7 (≈ 10.4 µM) | – | 45.5 (≈ 82.8 µM) | – | – | –
14 | Cc1ccc(/C=C2\CN(C)C[C@@]3(C2=O)[C@@H](c2ccc(C)cc2)CN(C)[C@@]32C(=O)Nc3ccccc32)cc1 (racemic) | 6.37 (≈ 13 µM) | – | 50.9 (≈ 104 µM) | – | – | –
15 | CN1C/C(=C\c2cccc3ccccc23)C(=O)[C@]2(C1)[C@@H](c1cccc3ccccc13)[C@@H]1CCCN1[C@@]21C(=O)Nc2ccccc21 (racemic) | 2.65 (≈ 4.49 µM) | 106 | 10.6 (≈ 18 µM) | – | – | –
16 | CN1C/C(=C\c2cccc3ccccc23)C(=O)[C@]2(C1)[C@@H](c1cccc3ccccc13)CN(C)[C@@]21C(=O)Nc2ccccc21 (racemic) | 11.1 (≈ 19.7 µM) | – | 22.2 (≈ 39.4 µM) | – | – | –
17 | CN1C/C(=C\c2ccc(Cl)cc2Cl)C(=O)[C@]2(C1)[C@@H](c1ccc(Cl)cc1Cl)[C@H](c1ccccc1)N[C@@]21C(=O)Nc2ccccc21 (racemic) | 2.35 (≈ 3.54 µM) | 94.3 | 9.43 (≈ 14.2 µM) | – | – | –
18 | CN1C/C(=C\c2ccc(F)cc2)C(=O)[C@]2(C1)[C@@H](c1ccc(F)cc1)[C@@H]1CCCN1[C@@]21C(=O)Nc2ccccc21 (racemic) | 2.97 (≈ 5.65 µM) | 119 | 23.8 (≈ 45.3 µM) | – | – | –
19 | Cc1ccccc1/C=C1\CN(C)C[C@@]2(C1=O)[C@@H](c1ccccc1C)[C@@H]1CCCN1[C@@]21C(=O)Nc2ccccc21 (racemic) | 12.1 (≈ 23.4 µM) | – | 24.2 (≈ 46.7 µM) | – | – | –
20 | CN1C/C(=C\c2cccc3ccccc23)C(=O)[C@]2(C1)[C@@H](c1cccc3ccccc13)[C@H](c1ccccc1)N[C@@]21C(=O)Nc2ccccc21 (racemic) | 5.01 (≈ 8.01 µM) | – | 20 (≈ 32 µM) | – | – | –
21 | COc1ccc(/C=C2\CN(C)C[C@@]3(C2=O)[C@@H](c2ccc(OC)cc2)[C@H](c2ccccc2)N[C@@]32C(=O)Nc3ccccc32)cc1 (racemic) | 0.67 (≈ 1.14 µM) | 107 | 1.33 (≈ 2.27 µM) | – | – | –

Row | Compound | MIC [1] [µg/mL] | IC50 [2] [µM] | MIC [3] [µg/mL] | Selectivity Index [4] | log10cfu [5] | log10cfu [6]
22 | CN1C/C(=C\c2ccc(Cl)cc2Cl)C(=O)[C@]2(C1)[C@@H](c1ccc(Cl)cc1Cl)[C@@H]1CCCN1[C@@]21C(=O)Nc2ccccc21 (racemic) | 19.9 (≈ 31.8 µM) | – | 79.7 (≈ 127 µM) | – | – | –
23 | CN1C/C(=C\c2ccco2)C(=O)[C@]2(C1)[C@@H](c1ccco1)[C@H](c1ccccc1)N[C@@]21C(=O)Nc2ccccc21 (racemic) | 24.8 (≈ 49 µM) | – | 49.5 (≈ 97.9 µM) | – | – | –
24 | COc1ccccc1/C=C1\CN(C)C[C@@]2(C1=O)[C@@H](c1ccccc1OC)CN(C)[C@@]21C(=O)Nc2ccccc21 (racemic) | 0.36 (≈ 0.688 µM) | 120 | 2.98 (≈ 5.69 µM) | – | – | –
25 | CN1C/C(=C\c2ccc(Cl)cc2)C(=O)[C@]2(C1)[C@@H](c1ccc(Cl)cc1)CN(C)[C@@]21C(=O)Nc2ccccc21 (racemic) | 2.93 (≈ 5.5 µM) | 117 | 5.88 (≈ 11 µM) | – | – | –
26 | CN1C/C(=C\c2ccc(F)cc2)C(=O)[C@]2(C1)[C@@H](c1ccc(F)cc1)CN(C)[C@@]21C(=O)Nc2ccccc21 | 6.27 (≈ 12.6 µM) | – | 50.1 (≈ 100 µM) | – | – | –
27 | Cc1ccccc1/C=C1\CN(C)C[C@@]2(C1=O)[C@@H](c1ccccc1C)CN(C)[C@@]21C(=O)Nc2ccccc21 (racemic) | 0.39 (≈ 0.793 µM) | 127 | 1.59 (≈ 3.23 µM) | – | – | –
28 | NNC(=O)c1ccncc1 [ISONIAZID] | 0.36 (≈ 2.63 µM) | – | 45.6 (≈ 332 µM) | – | 5.61 | 4.92
29 | COc1ccc(/C=C2\CN(C)C[C@@]3(C2=O)[C@@H](c2ccc(OC)cc2)CN(C)[C@@]32C(=O)Nc3ccccc32)cc1 (racemic) | 0.75 (≈ 1.43 µM) | 120 | 2.98 (≈ 5.69 µM) | – | – | –
30 | COc1ccccc1/C=C1\CN(C)C[C@@]2(C1=O)[C@@H](c1ccccc1OC)[C@@H]1CCCN1[C@@]21C(=O)Nc2ccccc21 (racemic) | 0.71 (≈ 1.29 µM) | 114 | 2.84 (≈ 5.17 µM) | – | – | –
31 | CN1C/C(=C\c2cccc(F)c2)C(=O)[C@]2(C1)[C@@H](c1cccc(F)c1)CN(C)[C@@]21C(=O)Nc2ccccc21 (racemic) | 1.56 (≈ 3.12 µM) | 125 | 6.27 (≈ 12.6 µM) | – | – | –
32 | CN1C/C(=C\c2cccs2)C(=O)[C@]2(C1)[C@@H](c1cccs1)CN(C)[C@@]21C(=O)Nc2ccccc21 (racemic) | 1.64 (≈ 3.45 µM) | 132 | 6.59 (≈ 13.9 µM) | – | – | –
33 | COc1ccccc1/C=C1\CN(C)C[C@@]2(C1=O)[C@@H](c1ccccc1OC)[C@H](c1ccccc1)N[C@@]21C(=O)Nc2ccccc21 (racemic) | 1.33 (≈ 2.27 µM) | 107 | 1.33 (≈ 2.27 µM) | – | – | –
34 | Cc1ccc(/C=C2\CN(C)C[C@@]3(C2=O)[C@@H](c2ccc(C)cc2)[C@@H]2CCCN2[C@@]32C(=O)Nc3ccccc32)cc1 (racemic) | 12.1 (≈ 23.4 µM) | – | 24.2 (≈ 46.7 µM) | – | – | –
35 | CN1C/C(=C\c2ccccc2Cl)C(=O)[C@]2(C1)[C@@H](c1ccccc1Cl)CN(C)[C@@]21C(=O)Nc2ccccc21 (racemic) | 0.17 (≈ 0.319 µM) | 117 | 1.47 (≈ 2.76 µM) | – | – | –
36 | CN1C/C(=C\c2cccc(F)c2)C(=O)[C@]2(C1)[C@@H](c1cccc(F)c1)[C@@H]1CCCN1[C@@]21C(=O)Nc2ccccc21 (racemic) | 5.96 (≈ 11.3 µM) | – | 23.8 (≈ 45.3 µM) | – | – | –
37 | CN1C/C(=C\c2ccco2)C(=O)[C@]2(C1)[C@@H](c1ccco1)[C@@H]1CCCN1[C@@]21C(=O)Nc2ccccc21 (racemic) | 53.3 (≈ 114 µM) | – | 107 (≈ 227 µM) | – | – | –
38 | CN1C/C(=C\c2ccccc2)C(=O)[C@]2(C1)[C@@H](c1ccccc1)CN(C)[C@@]21C(=O)Nc2ccccc21 (racemic) | 13.5 (≈ 29.1 µM) | – | 54 (≈ 116 µM) | – | – | –
39 | CN1C/C(=C\c2cccs2)C(=O)[C@]2(C1)[C@@H](c1cccs1)[C@H](c1ccccc1)N[C@@]21C(=O)Nc2ccccc21 (racemic) | 11.6 (≈ 21.6 µM) | – | 11.6 (≈ 21.6 µM) | – | – | –
40 | CN1C/C(=C\c2ccccc2Cl)C(=O)[C@]2(C1)[C@@H](c1ccccc1Cl)[C@H](c1ccccc1)N[C@@]21C(=O)Nc2ccccc21 (racemic) | 2.63 (≈ 4.42 µM) | 105 | 10.5 (≈ 17.7 µM) | – | – | –
41 | Cc1ccccc1/C=C1\CN(C)C[C@@]2(C1=O)[C@@H](c1ccccc1C)[C@H](c1ccccc1)N[C@@]21C(=O)Nc2ccccc21 (racemic) | 2.82 (≈ 5.09 µM) | 113 | 11.3 (≈ 20.4 µM) | – | – | –
